Reference: BindingDB's records for doi:10.1021/acs.jmedchem.8b00653 (Aix-Marseille University, 2018)

Molecular target: Bromodomain-containing protein 4 (Homo sapiens, UniProt O60885)
Assay: Inhibition of TEV cleavage site-fused-GST tagged BRD4(BD1) (unknown origin) using SGRGK(Ac)CGK(Ac)-GLGK(Ac)GGAK(Ac)RHRKVG-peptide after 3 hrs by HTRF assay
How it was run: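 GST-BRD4(BD1) purified on glutathione resin and by size exclusion; tetra-acetylated H4 peptide as ligand. Buffer 50 mM HEPES pH 7.5, 400 mM KF, 0.1% BSA, 0.5% DMSO final; 3 h at room temperature.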

CCn1cnc2c1c(=O)[nH]c(=O)n2Cc1ccc(CNS(=O)(=O)c2ccc3c(c2)CCCC(=O)N3)cc1
IC50: 251 nM
